Results taken from the RNAGym collection of RNA variant scans (doi:10.1126/science.aae0568).
This sample holds only a part of the variants without activity.

B1: tRNA (parent)
chain: GUUCCGUUGGCGUAAUGGUAACGCGUCUCCCUCCUAAGGAGAAGACUGCGGGUUCGAGUCCCGUACGGAACG

Variants of: B1
Assay: yeast fitness relative to wild type (ratio to wild type); higher = fitter; tRNA-Arg(CCU), competitive growth, 37 C, YPD
Summary of the method: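 Amplicons of the tRNA-Arg(CCU) gene were sequenced, 100-nucleotide paired-end, from the start population and from each end population of a pooled yeast competition. The competition, in six parallel replicates, lasted 24 hours in YPD at 37°C. Fitness relative to wild type was calculated from changes in genotype frequencies. Genotypes had to have ≥ 100 starting reads, and estimates < 0.5 were set to 0.5.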

| Variant | yeast fitness |
| --- | --- |
| A20C C27G C49A | ≤ 0.5 |
| U19G G41U | 0.691 |
| U19G G41C | 0.622 |
| U19G U47G G58C | ≤ 0.5 |
| U19G C55G | 0.651 |
| A20C A37C A43G C61U | ≤ 0.5 |
| A20C A42U A45G | 0.77 |
| U19G G50A G51C C55G C61U | ≤ 0.5 |
| A20C A21U C27G A42U | ≤ 0.5 |
| A20C A21U G41A | ≤ 0.5 |
| A20C A40U G48A C61A G68A | ≤ 0.5 |
| A20C A42C C60A | ≤ 0.5 |
| U19G G58A C66U | 0.857 |
| U19G U28C A37G C66U A69U | 0.524 |
| A20C C24U A43C | ≤ 0.5 |
| U19G G38C A70U | 0.501 |
| A20C A65U | 0.722 |
| A20C A65G | 0.936 |
| A20C C22U C29G G41C C49G U53A C66U | ≤ 0.5 |
| A20C C24U U47A G67C | ≤ 0.5 |
| U19G C66A | 0.53 |
| U19G C66U | 0.831 |
| A20C A36C | ≤ 0.5 |
| A20C A36U | 0.635 |

| Variant | yeast fitness |
| --- | --- |
| U19G U35C A43U A65G G68A | ≤ 0.5 |
| A20C C24U C55G | 0.643 |
| A20C C24U C55U | ≤ 0.5 |
| A20C C29U C31G C61G | ≤ 0.5 |
| A20C A21U C33G A57C | ≤ 0.5 |
| A20C C24U A42C C55G | ≤ 0.5 |
| A20C A21G G56C C66U | ≤ 0.5 |
| A20C A21G C46U C60G | ≤ 0.5 |
| A20C C24G G56A C62A | ≤ 0.5 |
| U19G G44A G48A G50C | ≤ 0.5 |
| A20C A36U A45U U53A | ≤ 0.5 |
| A20C A37C A43G U54A | ≤ 0.5 |
| A20C C24U A40G A42U G50A G51C A70C | ≤ 0.5 |
| A20C C24U C66U | ≤ 0.5 |
| A20C A21G U64G | 0.558 |
| A20C C29G A69C | 0.539 |
| A20C C22U C34U U35G U47C A65C | ≤ 0.5 |
| U19G U32G U53G | ≤ 0.5 |
| A20C C22G C33A A42C C61U | ≤ 0.5 |
| A20C C29G C31U A57U | ≤ 0.5 |
| A20C A40U A43C | 0.699 |
| A20C C29U C34A C46A G50A A57U C66U | ≤ 0.5 |
| A20C C29G A57U | ≤ 0.5 |
| A20C C29U A37G | 0.753 |

| Variant | yeast fitness |
| --- | --- |
| A20C A37C A43G | 0.57 |
| U19G G23A U35G | ≤ 0.5 |
| A20C A43G | 1.01 |
| A20C A43U | 0.829 |
| A20C C24G C27U C31G A65C | ≤ 0.5 |
| A20C A36U A45C C49G | ≤ 0.5 |
| A20C A57C | 0.601 |
| A20C A57U | 0.81 |
| A20C A57G | 0.757 |
| A20C C27U | 1.02 |
| A20C A21U C27G A42U A70G | ≤ 0.5 |
| A20C A36C A45C | 0.592 |
| A20C C24G C29G A65G | ≤ 0.5 |
| A20C A45C G63C G67A | ≤ 0.5 |
| A20C A42C | 0.603 |
| A20C C22U C33U | 0.542 |
| A20C A40G A42U G50A G51C | ≤ 0.5 |
| A20C A43U G48C | 0.615 |
| U19G U47C | 0.972 |
| U19G C49U U54C C62A | ≤ 0.5 |
| U19G G44A | 0.953 |
| A20C A21C C62G | ≤ 0.5 |
| A20C C27G A57C | ≤ 0.5 |
| A20C A40U A43U A70U | ≤ 0.5 |

| Variant | yeast fitness |
| --- | --- |
| A20C C29G | 0.609 |
| A20C C27U A45U | 0.636 |
| A20C A21G G58C | 0.698 |
| A20C C24A C29U G63C | ≤ 0.5 |
| U19G U59A A69U | ≤ 0.5 |
| A20C C24G A69U | ≤ 0.5 |
| A20C A37C U53C G63C | ≤ 0.5 |
| A20C C27U A36G A65G G67A | 0.542 |
| A20C A21G C24U | 0.647 |
| U19G U59C A69C | 0.658 |
| A20C A21G A45U | 0.91 |
| A20C C22U C34U U35G | ≤ 0.5 |
| A20C C27U C62U | 0.731 |
| U19G U32C | 1.04 |
| U19G U32A | 0.735 |
| A20C A65C C66U | 0.619 |
| A20C A21U C27G U35G C46A A70C | ≤ 0.5 |
| A20C A43U G56A | 0.656 |
| U19G U35C A40U | ≤ 0.5 |
| A20C A45G | 0.853 |
| A20C A45U | 0.8 |
| A20C A40U C61A G68A | 0.574 |
| A20C C22U A65G | 0.596 |
| A20C C22G C29A C30G | 0.616 |

| Variant | yeast fitness |
| --- | --- |
| A20C A36U A65U | ≤ 0.5 |
| A20C C27U C34G | 0.581 |
| A20C C29U C31G U32A C33A U53C | ≤ 0.5 |
| A20C C24G G39C G68C | ≤ 0.5 |
| A20C A21G C24U U26C | ≤ 0.5 |
| A20C C24U C34G | 0.506 |
| A20C C24U | 0.798 |
| A20C C24A | 0.751 |
| U19G G25A | 0.958 |
| U19G U64A A65G G67U | 0.606 |
| A20C C27U U59G | 0.582 |
| A20C A37G G56C C66U | ≤ 0.5 |
| A20C C22U | 0.729 |
| A20C A21C | 0.608 |
| A20C A40G G52C | ≤ 0.5 |
| A20C C27A G52C | 0.595 |
| A20C C22G C33A U59C | ≤ 0.5 |
| A20C A37C C49G | ≤ 0.5 |
| U19G G39C | 0.75 |
| U19G G39A | 1.07 |
| A20C A42C G58C | 0.52 |
| A20C A37G | 0.704 |
| A20C A37U | 0.817 |
| A20C A36G C55U | 0.556 |

| Variant | yeast fitness |
| --- | --- |
| A20C C29A G51C | ≤ 0.5 |
| A20C A43C A57C | ≤ 0.5 |
| U19G G51C | 0.537 |
| A20C C24U A42U U59C C62U | ≤ 0.5 |
| A20C C22U C33U C66A | ≤ 0.5 |
| A20C A37C G63A | ≤ 0.5 |
| A20C A36G U47C | 0.658 |
| A20C A21U C27G U35G | 0.521 |
| A20C A37U U59G C66A | 0.656 |
| U19G G41C A43U | 0.512 |
| A20C C22U U26C C46G C49U A69C | ≤ 0.5 |
| A20C A36G A45U A65G | 0.614 |
| A20C A45U A65G | 0.58 |
| A20C A70C | 0.862 |
| A20C C24U A42U U59C A69U | 0.535 |
| A20C C24A A36C G48C | ≤ 0.5 |
| A20C C22G C34G G44A A65U | 0.569 |
| A20C C29U A37G A69U | 0.526 |
| U19G U32C G52A G58C | ≤ 0.5 |
| A20C A21G G23A C66A | ≤ 0.5 |
| A20C C22U A40U | ≤ 0.5 |
| A20C A37G C49G U53A C60U | 0.527 |
| A20C C22U A43U A69C | ≤ 0.5 |
| A20C C27A C30A C31U G52A | ≤ 0.5 |

| Variant | yeast fitness |
| --- | --- |
| A20C A69G | 1.01 |
| A20C A69C | 1.13 |
| A20C A21G A70C | 0.803 |
| A20C A45U A69U | 0.773 |
| A20C C24A C60G | ≤ 0.5 |
| U19G U26C C29G A57U A69U A70C | ≤ 0.5 |
| U19G G25A G39A | 0.597 |
| A20C C29G U35C | ≤ 0.5 |
| A20C A40C | 0.788 |
| A20C A40U | 0.855 |
| A20C C22U C29G G41C C49G U53A | ≤ 0.5 |
| U19G G56A G67U | ≤ 0.5 |
| U19G G58C | 1.03 |
| A20C A21C C30G G39C A42G | 0.631 |
| U19G G25A G67A | 0.934 |
| A20C C29G A57U A70C | ≤ 0.5 |
| A20C A40U C60G A65C | ≤ 0.5 |
| A20C A21C G39A U53A | ≤ 0.5 |
| A20C A21G C66U | 0.737 |
| U19G G48A C49A | 0.574 |
| U19G U53A | 0.506 |
| A20C C24A C29G C34G G56A A65G A69C | 0.856 |
| A20C A40G A42U G50A G51C A70C | 0.563 |
